Laboratory results from PubChem BioAssay AID652250 (Vanderbilt Specialized Chemistry Center, 2013).
Activity calls are given as the source filed them.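 Rule for the calls: active = compounds leaving under half of the peptide-driven platelet calcium rise; inactive = the rest.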

target: Proteinase-activated receptor 4 (Homo sapiens) (UniProt Q96RI0); experiment: inhibition of PAR4-AP calcium signal – cell-based, single concentration, washed platelets, Fluo4 calcium (AID 652250); conditions: PAR4-AP calcium Fluo4 fluorescence
Sequence (Q96RI0 whole entry, looked up): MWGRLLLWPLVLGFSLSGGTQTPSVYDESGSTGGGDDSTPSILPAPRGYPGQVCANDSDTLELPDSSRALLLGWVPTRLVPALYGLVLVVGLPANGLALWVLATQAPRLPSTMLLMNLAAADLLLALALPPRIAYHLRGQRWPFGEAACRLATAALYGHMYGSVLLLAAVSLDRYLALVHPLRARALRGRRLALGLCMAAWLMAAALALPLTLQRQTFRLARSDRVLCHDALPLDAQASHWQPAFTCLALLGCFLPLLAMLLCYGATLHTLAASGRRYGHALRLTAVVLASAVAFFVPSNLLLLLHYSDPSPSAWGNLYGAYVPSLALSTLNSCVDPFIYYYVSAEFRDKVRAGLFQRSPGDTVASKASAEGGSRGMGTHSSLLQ
In short: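 Assay system: Fluo4-AM-loaded washed human platelets / Quantity: 10^8 platelets/mL / Detection: fluorescence at 480/540 nm, 1 s intervals / Also added: 80 µM PAR4-AP / Benchmarks: PAR4-AP-stimulated DMSO control (100%) / Replicates: triplicate wells / Read-out: peak minus basal RFU as % of per-donor DMSO control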

SMILES	IC50 [µM]
COc1ccc(-c2cn(Cc3cccc(Br)c3)c3ccccc23)cn1	5.27
COc1ccc(-c2cn(Cc3cccc(Cl)c3)c3ccccc23)cn1	3.13

same assay, conditions: PAR4-AP calcium Fluo4 fluorescence, at 10 µM, active compounds read low

SMILES	% of max PAR4-AP calcium response
CCN(CC)CC(O)Cn1c(C)c(-c2ccccc2)c2cc([N+](=O)[O-])ccc21 (configuration not stated)	inactive
Cc1c(C)n(CC(O)CNCCO)c2ccccc12 (configuration not stated)	inactive
CC(C)Nc1ncnc2c1c(-c1ccccc1)cn2-c1cccc(C(F)(F)F)c1	inactive
O=C(Nc1cccc(Br)c1)c1ccn(C(=O)Nc2ccc(Cl)cc2)n1	inactive
COc1ccc(Br)cc1CNC(=O)CCCc1cn(C)c2ccccc12	inactive
NS(=O)(=O)c1ccc(CCNc2ncnc3c2c(-c2ccccc2)cn3-c2cccc(Cl)c2)cc1	inactive
O=C(c1cn(Cc2ccc(F)cc2)c2ccccc12)C(F)(F)F	inactive
O=C(N/N=C/c1ccncc1)c1ccn(Cc2ccc(Cl)cc2Cl)n1	inactive
CC(C)Sc1ncnc2c1c(-c1ccccc1)cn2-c1cccc(F)c1	inactive
OC(CNCc1ccccc1)Cn1c2c(c3ccccc31)CCCC2 (configuration not stated)	inactive
CNc1ccccc1-n1ccc(-c2ccccc2)n1	inactive
Cc1nn(-c2ccccc2)c2[nH]c(C(F)(F)F)cc(=O)c12	inactive
COc1ccc2c(c1)c(C(=O)OCCN(C)C)c(C)n2C	37.4%
Cc1cc(-c2cn(Cc3ccccc3)c3ccccc23)cnc1F	inactive
CCc1nn(-c2ccccc2)c2nc(-c3ccccc3OC)c3cc(OC)c(OC)cc3c12	inactive
O=C(Cn1cc(C(=O)C(F)(F)F)c2ccccc21)NC1CCCCCC1	inactive
CN(C)c1ccc(/C=N/NC(=O)c2ccn(Cc3ccc(Cl)cc3)n2)cc1	inactive
COc1ccc(C)cc1NC(=O)Cc1cn(C)c2ccccc12	inactive
FC(F)(F)Oc1ccc(-c2cn(Cc3ccccc3)c3ccccc23)cc1	inactive
Cc1ccc(C)c(NC(=O)Cn2cc(C(=O)C(F)(F)F)c3ccccc32)c1	inactive
CCn1c(C(=O)O)c(CC(=O)N(C)c2ccc(F)cc2)c2ccccc21	inactive
Cc1cc(O)cc(O)c1C(=O)Cc1cnn(-c2ccccc2)c1	inactive
Clc1ccc(-n2cc(-c3ccccc3)c3c(NCc4ccc5c(c4)OCO5)ncnc32)cc1	inactive
CCn1ccc(C(=O)Nc2sc(C(=O)OC)c(C)c2C(=O)OC)n1	inactive
O=C(Cn1cc(C(=S)N2CCOCC2)c2ccccc21)N1CCOCC1	inactive
CN(C)c1ccc(-c2cn(Cc3ccccc3)c3ccccc23)cn1	inactive
COc1ccc(-n2cc(-c3ccccc3)c3c(=O)[nH]cnc32)cc1	inactive

SMILES	% of max PAR4-AP calcium response
Fc1ccc(OCCn2cc(C(=S)N3CCOCC3)c3ccccc32)cc1	38%
O=c1c2ccccc2nc(/C=C/c2cn(Cc3ccccc3)c3ccccc23)n1CCCO	inactive
CCCNc1ncnc2c1c(-c1ccccc1)cn2-c1ccccc1	inactive
O=C(Cn1cc(C(=O)C(F)(F)F)c2cc(Br)ccc21)N1CCCCC1	inactive
COc1ccc2c(c1)c(CC(=O)Nc1ccc(Cl)cn1)c(C)n2C(=O)c1ccc(Cl)cc1	inactive
Cc1c(CCO)c2ccccc2n1-c1ccccc1	inactive
O=C(Cn1cc(C(=O)C(F)(F)F)c2ccccc21)NC1CCCC1	inactive
Fc1ccccc1Cn1cc(C(=S)N2CCOCC2)c2ccccc21	inactive
CCOc1ncc(-c2cn(Cc3ccccc3)c3ccccc23)cn1	inactive
O=C(c1cn(Cc2ccccc2Cl)c2ccccc12)C(F)(F)F	inactive
Fc1cccc(Cn2cc(C(=S)N3CCCCC3)c3ccccc32)c1	inactive
COc1ccccc1NS(=O)(=O)c1ccc(NC(=O)c2ccc3c(c2)c(C)c(C)n3C)cc1	inactive
COc1ccc2c(c1)c(C(=O)CNc1nc(C)cs1)c(C)n2C	inactive
CCN1CCN(c2ncnc3c2c(-c2ccccc2)cn3-c2ccc(Br)cc2)CC1	inactive
OC(CN1CCCCC1)Cn1c2c(c3ccccc31)CCCC2 (configuration not stated)	inactive
Cn1cc(CC(=O)NCCCN2CCCC2=O)c2ccccc21	inactive
Cc1ccc(-n2cc(-c3ccccc3)c3c(N4CC(C)OC(C)C4)ncnc32)cc1 (configuration not stated)	inactive
COc1ccc(OC)c(NC(=O)Cc2cn(C)c3ccccc23)c1	inactive
Fc1ccc(Cn2cc(C(=S)N3CCCC3)c3ccccc32)cc1	inactive
O=C(CN1CCOCC1)n1c2c(c3ccccc31)CCCC2	inactive
CCOc1ccc(NCC(O)Cn2c(C)c(C)c3ccccc32)cc1 (configuration not stated)	inactive
COc1ccc2c(c1)c(C(=O)CNc1nccs1)c(C)n2C	inactive
NC(=O)C1CCN(c2ncnc3c2c(-c2ccccc2)cn3-c2ccc(Cl)cc2)CC1	inactive
CSc1ccc(-c2cn(Cc3ccccc3)c3ccccc23)cn1	inactive
COc1cc(Nc2ncnc3c2c(-c2ccccc2)cn3-c2ccccc2)cc(OC)c1OC	inactive
COc1ccc(Nc2ncnc3c2c(-c2ccccc2)cn3-c2ccc(Br)cc2)cc1OC	38.7%
COc1ccc(-c2cn(Cc3cccc(-c4ccsc4)c3)c3ccccc23)cn1	inactive

SMILES	% of max PAR4-AP calcium response
Fc1ccc(CNc2ncnc3c2c(-c2ccccc2)cn3-c2ccc(F)cc2)cc1	inactive
COc1ccc(OCCn2cc(C(=O)C(F)(F)F)c3ccccc32)cc1	inactive
S=C(c1cn(CCOc2ccccc2)c2ccccc12)N1CCCC1	inactive
Cn1cc(CC(=O)N2CCN(c3ccc([N+](=O)[O-])cc3)CC2)c2ccccc21	inactive
COc1cc(NS(=O)(=O)c2ccc(NC(=O)c3ccc4c(c3)c(C)c(C)n4C)cc2)ncn1	inactive
FC(F)(F)c1cccc(-n2cc(-c3ccccc3)c3c(NC4CCCC4)ncnc32)c1	inactive
c1ccc(-c2ccn(-c3ccccc3)n2)cc1	inactive
Cc1ccc(-n2c(/C=C/c3cn(C)c4ccccc34)nc3ccccc3c2=O)cc1	inactive
Fc1ccc(Cn2cc(C(=S)N3CCOCC3)c3ccccc32)cc1	inactive
COc1ncc(-c2cn(Cc3ccccc3)c3ccccc23)cn1	inactive
Cc1ccc2c(c1)c1c3n2CCN(C(=O)CN2CCN(C(=O)c4ccco4)CC2)C3CCC1 (configuration not stated)	inactive
O=C(c1ccccc1)n1cc(-c2nc3cc(Cl)ccc3o2)cn1	inactive
Cc1nc(-c2cnn(-c3ccccc3)c2)c2cc(C)oc2n1	inactive
CC(=O)n1cc(-c2ccncc2)c2ccccc21	inactive
Cn1cc(CC(=O)NCc2cccs2)c2ccccc21	inactive
CCOc1ccc(NC(=O)Cn2cc(C(=O)C(F)(F)F)c3ccccc32)cc1	inactive
OCCc1c(-c2ccccc2)n(Cc2ccccc2)c2ccccc12	inactive
OCc1cn(Cc2ccc(Cl)c(Cl)c2)c2ccccc12	inactive
Fc1ccc(OCCn2cc(C(=S)N3CCCCC3)c3ccccc32)cc1	inactive
Cc1ccc(-n2nc(C(=O)N3CCC(C#N)CC3)c3c4ccccc4n(C)c3c2=O)cc1	inactive
Cc1ccc2c(c1)c(-c1ccccc1)c(-c1ccccc1)n2CC(O)CN1CCOCC1 (configuration not stated)	inactive
CC(O)CNc1ncnc2c1c(-c1ccccc1)cn2-c1ccccc1 (configuration not stated)	inactive
CCCCN(C)c1ncnc2c1c(-c1ccccc1)cn2-c1cccc(C)c1	inactive
COc1ccc(-n2nc(C(=O)Nc3cccc(C)n3)c3c4ccccc4n(C)c3c2=O)cc1Cl	inactive
Cc1ccc(-n2cc(-c3ccccc3)c3c(NC4CCCC4)ncnc32)cc1Cl	inactive
CC(=O)c1ccc(N2CCN(c3ncnc4c3c(-c3ccccc3)cn4-c3ccccc3)CC2)cc1	inactive
